Measurements collected from several papers.
Protocols differ between the studies behind these lines.
CYSLTR1: Cysteinyl leukotriene receptor 1 (CYSLTR1, Homo sapiens, UniProt Q9Y271)
BCHE: Cholinesterase (BCHE, Homo sapiens, UniProt P06276)
EIF2AK2: Interferon-induced, double-stranded RNA-activated protein kinase (EIF2AK2, Homo sapiens, UniProt P19525)

Compound	target	effect on	action	method	concentration	inhibition [%]
CC(C)N1CCC[C@H]1CNC(=O)c1cn(C2CCCC2)c(=O)c2c1c1ccccc1n2C	CYSLTR1	ligand displacement	–	radioligand	10 µM	22
C=CCn1c2cc(OC(=O)CCCCN3CCN(Cc4cccc(F)c4)CC3)ccc2c2ccnc(C)c21	BCHE	enzyme activity	inhibitor	Ellman	1 µM	17.3
CN(CCN1CCC(OC(=O)Nc2ccccc2-c2ccccc2)CC1)C(=O)c1ccc(CN2CCC(C(N)=O)CC2)cc1	CYSLTR1	ligand displacement	–	radioligand	1 µM	-13
C#Cc1n[nH]c2c(-c3cn(C(C)c4ccccn4)c(=O)[nH]c3=O)cc(F)cc12 (centres unmarked)	Fibroblast growth factor receptor 4 (FGFR4, Homo sapiens, UniProt P22455)	enzyme activity	inhibitor	–	1 µM	0.5
O=C(Nc1cccnn1)N1CCN([C@@H]2CCOc3cc(C(F)(F)F)ccc32)CC1	CYSLTR1	ligand displacement	–	–	20 µM	6
C=CCn1c2cc(OC(=O)CCCCN3CCN(Cc4ccccc4C)CC3)ccc2c2ccnc(C)c21	BCHE	enzyme activity	inhibitor	Ellman	1 µM	39.8
CCN(CC)CCCC[C@H](NC(=O)[C@H](CC(C)C)NC(=O)[C@H](C)NC(=O)[C@H](Cc1ccccc1)NC(=O)c1ccc(C(C)(C)C)cc1)C(=O)N[C@@H](CO)C(=O)OC	Melanocortin receptor 4 (MC4R, Homo sapiens, UniProt P32245)	ligand displacement	–	radioligand	10 µM	16
Cn1cc(-c2cccc(N3CCc4c(sc5c4CC(C)(C)C5)C3=O)c2CO)cc(Nc2ccncn2)c1=O	Tyrosine-protein kinase Fgr (FGR, Homo sapiens, UniProt P09769)	enzyme activity	inhibitor	–	1 µM	53
COc1cc(CNC(=O)CCCC/C=C/C(C)C)ccc1O	DNA dC->dU-editing enzyme APOBEC-3B (Homo sapiens, UniProt Q9UH17)	enzyme activity	inhibitor	fluorescence	100 µM	32.3
COc1ccc(S(=O)(=O)N2CCCCC2)cc1C	CYSLTR1	ligand displacement	–	radioligand	10 µM	< 30
C=CCn1c2cc(OC(=O)CCCCN3CCN(Cc4ccccc4F)CC3)ccc2c2ccnc(C)c21	BCHE	enzyme activity	inhibitor	Ellman	1 µM	21
COCc1c(-c2cc3cc(C)cc(OC)c3s2)c2c(N)ncnn2c1CN1CCNC(=O)C1	EIF2AK2	cell-free assay	–	competition with immobilised ligand	1 µM	97.3
COc1ccc2c(c1)[nH]c1c(C)nccc12	BCHE	enzyme activity	inhibitor	Ellman	1 µM	25.7
COc1cc(Nc2ncc(F)c(Nc3ccc4c(n3)NC(=O)C(C)(C)O4)n2)cc(OC)c1OC	EIF2AK2	binding	–	competition with immobilised ligand	10 µM	86
